Results: ChEMBL document CHEMBL4513216, “Probing the Open Global Health Chemical Diversity Library for Multistage-Active Starting Points for Next-Generation Antimalarials” (ACS Infect Dis, 2020)

Assay: Toxicity liver stage against HepG2, at 10uM
Assay type: cell-based
Parameters: test concentration 10 uM, cell line HepG2-A16-CD81EGFP
Details: human, HepG2-A16-CD81EGFP cells; read-out: INHIBITION
Method in brief: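 Uninfected HepG2-A16-CD81EGFP cells, 3 × 10^3 per well, 1536-well, plated on prespotted compound at 10 μM final, parasite-free screening media added to match infected plates; puromycin 10 μM positive, DMSO 0.5% negative; run in parallel with 48 h PbLuc assay at 37 °C, 5% CO2; viability by CellTiter-Glo luminescence, normalized to controls.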

Row | SMILES | cytotoxicity at 10 µM
1 | Cc1cc(=O)[nH]cc1C(=O)N1CCN(C)c2ccccc2C1 | -10.1%
2 | CC(C)CC(NC(=O)c1cc(-c2cccn2C)n[nH]1)c1ncnn1C (configuration not stated) | -3.08%
3 | Cc1nccc(C2CCCN(C(=O)c3cncnc3)C2)n1 (configuration not stated) | 4.1%
4 | CN1CCC2(CC1)Cc1ccccc1CN(C(=O)CN)C2 | -1.63%
5 | CCc1ncc2c(n1)CN(Cc1ncc(C(C)(C)C)o1)CC2 | -15.9%
6 | Cc1n[nH]c(C)c1-c1cnc(CC2CCN(C(C)C)CC2)cn1 | 22.3%
7 | Cc1nc(C2(NCC(=O)NCCc3cccs3)CCCC2)no1 | -2.18%
8 | COCc1nc(N(C)C)ncc1C(=O)NC(C)C | 12.8%
9 | COC(=O)CNC(=O)CCc1cc(Br)cs1 | 0.624%
10 | COc1ccccc1OCCNS(=O)(=O)N1CCOCC1 | 9.37%
11 | CCS(=O)(=O)Nc1ccn(Cc2cccc(Cl)c2)n1 | -4.49%
12 | c1ccc(-c2nnc(CNCCn3cccn3)o2)cc1 | -10.7%
13 | COc1cc(C(=O)N2CC(Oc3ccccc3Cl)C2)ccn1 | -3.52%
14 | COCCO[C@H]1CCN(C(=O)c2cc(C)on2)[C@H]1Cc1ccccc1 | 8.22%
15 | CCNC(=O)Nc1c(C)cnn1Cc1cc(F)ccc1F | 5.28%
16 | COC[C@H]1CC[C@H]2[C@H](CCN2S(=O)(=O)c2ccccc2)O1 | -1.45%
17 | CS(=O)(=O)N1CCOC2(CCCC2)C1 | -4.7%
18 | CC(=O)NC1CCCN(Cc2ccc(-n3ccnc3)cc2)C1 (configuration not stated) | -57.4%
19 | CCN1CCC(c2nc3ccc(NC4CCC4)cn3n2)CC1 | -121%

Row | SMILES | cytotoxicity at 10 µM
20 | CCOCC(=O)Nc1ccc(N2CCSCC2)cc1C | 9.53%
21 | CC(=O)N(Cc1ccsc1)c1ccccc1 | -1.74%
22 | Cc1ccc(CN(C(=O)NCC2CCCO2)C2CC2)o1 (configuration not stated) | -151%
23 | NC(=O)C(NCc1ccc(Cl)s1)c1ccccc1 (configuration not stated) | 2.8%
24 | Fc1cnc(N2CCCn3c(nnc3Cn3cccn3)C2)nc1 | 4.53%
25 | Cc1cc(Br)c2c(c1)C1(CC(=O)Nc3c1cnn3C(C)C)C(=O)N2 (configuration not stated) | -10.3%
26 | Cc1nc2c(c(N[C@H](C(N)=O)C(C)C)n1)Cc1ccccc1OC2 | 4.71%
27 | Cc1cc(NCc2cccc(C#N)c2)ccc1Br | 7.99%
28 | CC(C)(C)CC(=O)NCC(=O)Nc1ccn(Cc2ccccc2)n1 | 7.08%
29 | CN1CC[C@H](N(C)Cc2ccccc2)C[C@H](O)C1 | -0.895%
30 | O=C(NCCCn1cccn1)N1CCCC1c1ccsc1 (configuration not stated) | -7.86%
31 | CC(CNC(=O)NCc1ccoc1)N1CCc2sccc2C1 (configuration not stated) | -4.8%
32 | Cc1ccsc1C(=O)N1CC[C@H]2CO[C@H](CN(C)C)[C@H]2C1 | 2.93%
33 | Cn1cccc1C(=O)N1CCc2ncc(Cn3cccn3)n2CC1 | -5.2%
34 | Cc1nnc(NCCC(=O)N(C)Cc2ccccc2)c(C#N)c1C | -1.04%
35 | Cc1ccsc1CN1C[C@@H]2COC[C@]2(CNC(=O)c2ccco2)C1 | -95.5%
36 | Cc1cnn(CC2CCCN2Cc2noc(C(C)C)n2)c1 (configuration not stated) | -1.67%
37 | O=C(c1ccno1)N1CCN2C(=O)N(Cc3ccc(F)cc3)C[C@H]2C1 | -5.96%
38 | CCS(=O)(=O)N1CCC2(CC1)CC1(CCN(CCOC)CC1)C(=O)N2C | 0.503%

Row | SMILES | cytotoxicity at 10 µM
39 | Clc1cccc(C(CNc2ncccn2)N2CCOCC2)c1 (configuration not stated) | 4.55%
40 | CCCc1nnc(N2CCC3(CC2)CN(C)C(=O)O3)o1 | 2.64%
41 | O=C(CCCn1cncn1)NC1(c2cccc(Br)c2)CC1 | 9.57%
42 | CC(=O)N(Cc1ccc(NCc2cnn(C(C)(C)C)c2)cc1)C(C)C | -3.44%
43 | COc1cccc(COCC(=O)N2CCCC(n3cncn3)C2)c1 (configuration not stated) | -21.1%
44 | CSc1ccccc1C(=O)N1CCN(C)C2(CCC(=O)N(C)CC2)C1 (configuration not stated) | 3.84%
45 | CCOc1ccc(OCC(O)CN2CCN(S(C)(=O)=O)CC2)cc1 (configuration not stated) | -36.8%
46 | CCC(=O)N1CCCCC1c1nc(N(C)C)ncc1-c1cc(C)no1 (configuration not stated) | 5.69%
47 | CC(=O)NCCNc1cc(C)nc2cc(C)nn12 | -6.91%
48 | O=C(C1COCCO1)N1CCN(CC(F)(F)F)c2ccccc21 (configuration not stated) | 7.36%
49 | CC(C)NC(=O)CN(C)C(=O)c1c(Br)c2ccccc2n1C | 4.61%
50 | COc1no[n+]([O-])c1-c1ccccc1 | 8.2%
51 | Cc1cc(C)n(C(=O)c2cn(C)nc2S(=O)(=O)N2CCSCC2)n1 | -2.64%
52 | Cn1cc(CNCC2(N3CCCCC3)Cc3ccccc3C2)cn1 | -3.07%
53 | Cc1cc2nc(C(C)C)cc(N(C)CC3CCN(C(C)C)C3)n2n1 (configuration not stated) | 7.26%
54 | CCOc1ccccc1C(C(=O)O)N(C)Cc1nc(C)c[nH]1 (configuration not stated) | -5.18%
55 | CCn1c(CC2CCN(S(=O)(=O)Cc3ccccc3)CC2)nn(C)c1=O | -2.43%
56 | CC(C)N(C)CC(=O)N(C)C(c1cccc(F)c1)c1ccccn1 (configuration not stated) | -6.14%
57 | O=C(Nc1cc(F)ccc1OCC1CCCO1)NC1CC1 (configuration not stated) | 0.043%
